Reference: ChEMBL document CHEMBL1240350, “In vitro activity of CEM-101 against Streptococcus pneumoniae and Streptococcus pyogenes with defined macrolide resistance mechanisms” (Antimicrob Agents Chemother, 2010)
Converted amounts (≈) assume the structure as drawn.

Tests used:
[1] = tested on: Streptococcus pneumoniae; assay: Antibacterial activity against penicillin-intermediate Streptococcus pneumoniae after overnight incubation by agar dilution method; format: functional
Summary of the method: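 Agar dilution on Mueller-Hinton agar supplemented with 5% sheep blood, inoculum 10^4 CFU/spot, read after overnight incubation at 35°C in ambient air. Clinical isolates with defined genotypes; S. pneumoniae ATCC 49619 quality control strain included in each run. MIC50/MIC90 are MICs inhibiting 50% and 90% of isolates.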

[2] = tested on: Streptococcus pneumoniae; assay: Antibacterial activity against Streptococcus pneumoniae harboring erm(A) gene after overnight incubation by agar dilution method; format: functional
Summary of the method: (§1)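 Clinical isolates collected 1998–2008, with macrolide-resistance genes confirmed by PCR. MICs by agar dilution on Mueller-Hinton agar with 5% sheep blood. Inoculum 10^4 CFU/spot, incubated overnight at 35°C in ambient air. S. pneumoniae ATCC 49619 was the quality-control strain in every run.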

[3] = tested on: Streptococcus pneumoniae; assay: Antibacterial activity against Streptococcus pneumoniae harboring mutation in 23S rRNA after overnight incubation by agar dilution method; format: functional; summary of the method: as §1
[4] = tested on: Streptococcus pyogenes; assay: Antibacterial activity against Streptococcus pyogenes harboring mef(A) gene after overnight incubation by agar dilution method; format: functional; summary of the method: as §1
[5] = tested on: Streptococcus pyogenes; assay: Antibacterial activity against Streptococcus pyogenes harboring erm(A) gene after overnight incubation by agar dilution method; format: functional; summary of the method: as §1
[6] = tested on: Streptococcus pyogenes; assay: Antibacterial activity against macrolide-resistant Streptococcus pyogenes harboring erm(B) gene after overnight incubation by agar dilution method; format: functional
Summary of the method: (§2)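 Agar dilution MICs on Mueller-Hinton agar with 5% sheep blood. Inoculum 10^4 CFU/spot, incubated overnight at 35°C in ambient air. Clinical S. pneumoniae or group A streptococcal isolates; resistance genotypes (erm(B), erm(A), mef(A)/mef(E)) were assigned by PCR. S. pneumoniae ATCC 49619 served as QC strain in each run. Range, MIC50 and MIC90 reported per phenotype group.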

[7] = tested on: Streptococcus pyogenes; assay: Antibacterial activity against macrolide-resistant Streptococcus pyogenes harboring mef(A) gene after overnight incubation by agar dilution method; format: functional; summary of the method: as §2
[8] = tested on: Streptococcus pneumoniae; assay: Antibacterial activity against macrolide-susceptible Streptococcus pneumoniae 1077 after overnight incubation by agar dilution method; format: functional
[9] = tested on: Streptococcus pneumoniae; assay: Antibacterial activity against macrolide-susceptible Streptococcus pneumoniae 1077 after 43 passages and 10 compound-free subculturing by retest method; format: functional
[10] = tested on: Streptococcus pneumoniae; assay: Antibacterial activity against macrolide-susceptible Streptococcus pneumoniae 1077 after 29 passages and 10 compound-free subculturing by retest method; format: functional
[11] = tested on: Streptococcus pneumoniae; assay: Antibacterial activity against macrolide-susceptible Streptococcus pneumoniae 1077 after 49 passages and 10 compound-free subculturing by retest method; format: functional
[12] = tested on: Streptococcus pneumoniae; assay: Antibacterial activity against macrolide-resistant Streptococcus pneumoniae 1076 harboring erm(B) and mef(A) gene after 14 passages and 10 compound-free subculturing by retest method; format: functional
Summary of the method: (§3)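 Multistep selection by daily serial passage in subinhibitory drug concentrations. Medium was cation-adjusted Mueller-Hinton broth plus 5% lysed horse blood. Each day the next inoculum came from the tube 1–2 dilutions below the MIC whose turbidity matched the growth control, for up to 50 days. Clone MICs by CLSI macrodilution; identity to the parent confirmed by SmaI PFGE.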

[13] = tested on: Streptococcus pneumoniae; assay: Antibacterial activity against macrolide-resistant Streptococcus pneumoniae 1635 harboring erm(A) gene after 32 passages and 10 compound-free subculturing by retest method; format: functional; summary of the method: as §3
[14] = tested on: Streptococcus pneumoniae; assay: Antibacterial activity against macrolide-resistant Streptococcus pneumoniae 2686 harboring mutation in L4 ribosomal protein after 14 passages and 10 compound-free subculturing by retest method; format: functional
[15] = tested on: Streptococcus pneumoniae; assay: Antibacterial activity against macrolide-resistant Streptococcus pneumoniae 2686 harboring mutation in L4 ribosomal protein after 25 passages and 10 compound-free subculturing by retest method; format: functional
[16] = tested on: Streptococcus pneumoniae; assay: Antibacterial activity against macrolide-susceptible Streptococcus pneumoniae 7127 harboring S20N mutation in L4 ribosomal protein and A105V mutation in L22 ribosomal protein after 16 passages and 10 compound-free subculturing by retest method; format: functional
[17] = tested on: Streptococcus pneumoniae; assay: Antibacterial activity against macrolide-susceptible Streptococcus pneumoniae 7127 harboring S20N mutation in L4 ribosomal protein and A105V mutation in L22 ribosomal protein after 15 passages and 10 compound-free subculturing by retest method; format: functional
[18] = tested on: Streptococcus pneumoniae; assay: Antibacterial activity against macrolide-susceptible Streptococcus pneumoniae 7127 harboring S20N mutation in L4 ribosomal protein and A105V mutation in L22 ribosomal protein after 43 passages and 10 compound-free subculturing by retest method; format: functional
[19] = tested on: Streptococcus pneumoniae; assay: Antibacterial activity against macrolide-resistant Streptococcus pneumoniae 3009 harboring mutation in 23S rRNA after 20 passages and 10 compound-free subculturing by retest method; format: functional
[20] = tested on: Streptococcus pneumoniae; assay: Antibacterial activity against macrolide-resistant Streptococcus pneumoniae 3009 harboring mutation in 23S rRNA after 25 passages and 10 compound-free subculturing by retest method; format: functional
[21] = tested on: Streptococcus pneumoniae; assay: Antibacterial activity against macrolide-resistant Streptococcus pneumoniae 3665 harboring mef(A) gene after overnight incubation by agar dilution method; format: functional
[22] = tested on: Streptococcus pneumoniae; assay: Antibacterial activity against macrolide-resistant Streptococcus pneumoniae 1635 harboring erm(A) gene after overnight incubation by agar dilution method; format: functional
[23] = tested on: Streptococcus pneumoniae; assay: Antibacterial activity against macrolide-resistant Streptococcus pneumoniae 3009 harboring mutation in 23S rRNA after overnight incubation by agar dilution method; format: functional
[24] = tested on: Streptococcus pyogenes; assay: Antibacterial activity against macrolide-susceptible Streptococcus pyogenes 2132 after 28 passages and 10 compound-free subculturing by retest method
[25] = tested on: Streptococcus pyogenes; assay: Antibacterial activity against macrolide-resistant Streptococcus pyogenes 2094 harboring erm(A) gene after overnight incubation by agar dilution method
[26] = tested on: Streptococcus pyogenes; assay: Antibacterial activity against macrolide-resistant Streptococcus pyogenes 2094 harboring erm(A) gene after 6 passages and 10 compound-free subculturing by retest method
[27] = tested on: Streptococcus pyogenes; assay: Antibacterial activity against macrolide-resistant Streptococcus pyogenes 2368 harboring erm(B) gene after 18 passages and 10 compound-free subculturing by retest method
[28] = tested on: Streptococcus pyogenes; assay: Antibacterial activity against macrolide-resistant Streptococcus pyogenes 2094 harboring erm(A) gene after 34 passages and 10 compound-free subculturing by retest method
[29] = tested on: Streptococcus pyogenes; assay: Antibacterial activity against macrolide-resistant Streptococcus pyogenes 2011 harboring mef(A) gene after 35 passages and 10 compound-free subculturing by retest method
[30] = tested on: Streptococcus pyogenes; assay: Antibacterial activity against macrolide-resistant Streptococcus pyogenes 237 harboring mutation in L4 ribosomal protein after 20 passages and 10 compound-free subculturing by retest method
[31] = tested on: Streptococcus pyogenes; assay: Antibacterial activity against macrolide-resistant Streptococcus pyogenes 237 harboring mutation in L4 ribosomal protein after 43 passages and 10 compound-free subculturing by retest method
[32] = tested on: Streptococcus pneumoniae; assay: Antibacterial activity against macrolide-resistant Streptococcus pneumoniae harboring erm(B) gene after overnight incubation by agar dilution method; format: functional; summary of the method: as §2
[33] = tested on: Streptococcus pneumoniae; assay: Antibacterial activity against macrolide-resistant Streptococcus pneumoniae 3665 harboring mef(A) gene after 14 passages and 10 compound-free subculturing by retest method; format: functional

Row | SMILES | MIC50 [1] [µg/mL] | MIC90 [1] [µg/mL] | MIC [2] [µg/mL] | MIC [3] [µg/mL] | MIC50 [4] [µg/mL] | MIC90 [4] [µg/mL] | MIC50 [5] [µg/mL] | MIC90 [5] [µg/mL] | MIC50 [6] [µg/mL] | MIC90 [6] [µg/mL] | MIC50 [7] [µg/mL] | MIC90 [7] [µg/mL] | MIC [8] [µg/mL] | MIC [9] [µg/mL] | MIC [10] [µg/mL] | MIC [11] [µg/mL] | MIC [12] [µg/mL] | MIC [13] [µg/mL] | MIC [14] [µg/mL] | MIC [15] [µg/mL] | further results
1 | CC[C@H]1OC(=O)[C@H](C)[C@@H](O[C@H]2C[C@@](C)(OC)[C@@H](O)[C@H](C)O2)[C@H](C)[C@@H](O[C@@H]2O[C@H](C)C[C@H](N(C)C)[C@H]2O)[C@](C)(O)C[C@@H](C)CN(C)[C@H](C)[C@@H](O)[C@]1(C)O [AZITHROMYCIN] | > 64 | > 64 | 2 (≈ 2.67 µM) | 32 (≈ 42.7 µM) | 8 (≈ 10.7 µM) | 8 (≈ 10.7 µM) | 16 (≈ 21.4 µM) | > 64 | > 64 | > 64 | 8 (≈ 10.7 µM) | 8 (≈ 10.7 µM) | 0.03 (≈ 0.0401 µM) | 0.03 (≈ 0.0401 µM) | > 64 | > 64 | > 64 | 4 (≈ 5.34 µM) | > 64 | > 64 | MIC [16]: 0.06 µg/mL (≈ 0.0801 µM); MIC [17]: > 64 µg/mL; MIC [18]: 0.03 µg/mL (≈ 0.0401 µM); MIC [19]: > 64 µg/mL; MIC [20]: > 64 µg/mL; MIC [21]: 8 µg/mL (≈ 10.7 µM); MIC [22]: 2 µg/mL (≈ 2.67 µM); MIC [23]: > 64 µg/mL; MIC [24]: 1 µg/mL (≈ 1.34 µM); MIC [25]: 4 µg/mL (≈ 5.34 µM); MIC [26]: > 64 µg/mL; MIC [27]: > 64 µg/mL; MIC [28]: 16 µg/mL (≈ 21.4 µM); MIC [29]: 16 µg/mL (≈ 21.4 µM); MIC [30]: 4 µg/mL (≈ 5.34 µM); MIC [31]: 8 µg/mL (≈ 10.7 µM)
2 | CC[C@H]1OC(=O)[C@H](C)[C@@H](O[C@H]2C[C@@](C)(OC)[C@@H](O)[C@H](C)O2)[C@H](C)[C@@H](O[C@@H]2O[C@H](C)C[C@H](N(C)C)[C@H]2O)[C@](C)(OC)C[C@@H](C)C(=O)[C@H](C)[C@@H](O)[C@]1(C)O [CLARITHROMYCIN] | 16 (≈ 21.4 µM) | > 64 | 0.25 (≈ 0.334 µM) | 8 (≈ 10.7 µM) | 4 (≈ 5.35 µM) | 8 (≈ 10.7 µM) | 2 (≈ 2.67 µM) | > 64 | > 64 | > 64 | 4 (≈ 5.35 µM) | 8 (≈ 10.7 µM) | 0.016 (≈ 0.0214 µM) | 0.06 (≈ 0.0802 µM) | > 64 | > 64 | > 64 | 1 (≈ 1.34 µM) | > 64 | 16 (≈ 21.4 µM) | MIC50 [32]: > 64 µg/mL; MIC [33]: 2 µg/mL (≈ 2.67 µM); MIC ([33]; Streptococcus pneumoniae, 3665, read-out: MIC): 4 µg/mL (≈ 5.35 µM); MIC [16]: 0.125 µg/mL (≈ 0.167 µM); MIC [17]: 16 µg/mL (≈ 21.4 µM); MIC [18]: 0.016 µg/mL (≈ 0.0214 µM); MIC [19]: > 64 µg/mL; MIC [20]: 64 µg/mL (≈ 85.6 µM); MIC [21]: 2 µg/mL (≈ 2.67 µM); MIC [22]: 0.5 µg/mL (≈ 0.668 µM); MIC [23]: 16 µg/mL (≈ 21.4 µM); MIC [24]: 0.25 µg/mL (≈ 0.334 µM); MIC [25]: 0.5 µg/mL (≈ 0.668 µM); MIC [26]: > 64 µg/mL; MIC [27]: > 64 µg/mL; MIC [28]: 1 µg/mL (≈ 1.34 µM); MIC [29]: 4 µg/mL (≈ 5.35 µM); MIC [30]: 1 µg/mL (≈ 1.34 µM); MIC [31]: 0.5 µg/mL (≈ 0.668 µM)
